Experimental data from different studies.
Each line is one published result; the experiments were not run side by side.
Target: Tyrosine-protein kinase CSK (CSK, Homo sapiens, UniProt P41240)

SMILES | assay | conditions | remaining binding [%]
Cc1ccc(-n2nc(C(C)(C)C)cc2NC(=O)Nc2ccc(-n3c(N)c(C(N)=O)c4nc5ccc(NCCCN)cc5nc43)cc2)cc1 | cell-free assay, competition with immobilised ligand | 1 µM | 0.65
CC1CCCN1c1nccc(-c2cnn3ncccc23)n1 (stereo not drawn) | binding | 1 µM | 100
O=C1CCc2cc(Nc3cc(OC4CCOCC4)c([N+](=O)[O-])cc3Cl)ccc2N1 | cell-free assay, competition with immobilised ligand | 1 µM | 98
O=C(NCCCN1CCOCC1)c1ccc(Nc2ncc(Cl)c(-c3ccc(Cl)s3)n2)cc1 | binding, competition with immobilised ligand | 1 µM | 86
CCN1CCN(Cc2ccc(C(=O)Nc3ccc(C)c(Oc4ccc5c(c4)CC(=O)N5)c3)cc2C(F)(F)F)CC1 | binding, competition with immobilised ligand | 1 µM | 100
O=C(Nc1c[nH]nc1C(=O)NC1CCNCC1)c1cc(F)cc(F)c1 | binding, competition with immobilised ligand | 1 µM | 100
c1cncc(-c2cccc(Nc3nccc(NC4CCCCC4)n3)c2)c1 | binding, competition with immobilised ligand | 10 µM | 88
CNC(=O)[C@@H]1CC[C@@H](n2c(-c3ccc4cnccc4c3)nc3ccc(C(=O)NCc4cccc(C(N)=O)c4)cc32)C1 | binding, competition with immobilised ligand | 1 µM | 100
Nc1ncc2c(n1)-c1c([nH]c3ccc(C#CC4CC4)cc13)CCCC2 | binding, competition with immobilised ligand | 1 µM | 96
CN(C)c1ncc(F)c(-c2cnn3ncccc23)n1 | binding | 1 µM | 98
CS(=O)(=O)c1cc(C2(NC(=O)c3cncc4c3cnn4-c3ccc(F)cc3)CC2)ccn1 | cell-free assay, competition with immobilised ligand | 1 µM | 95
N[C@@H]1CCN(c2nccc(-c3cnn4ncccc34)n2)C1 | binding | 1 µM | 94
Cc1cnc(Nc2ccc(C(=O)N3CCC(N4CCCC4)CC3)cc2)nc1-c1cc2ccccc2s1 | binding, competition with immobilised ligand | 1 µM | 62
C[C@H](NC(=O)c1cnc2n1[C@](C)(Cc1ccc(C#N)cc1)C(=O)N2c1cc(Cl)c(F)c(Cl)c1)C(=O)NC1(c2ccccn2)CC1 | cell-free assay, competition with immobilised ligand | 1 µM | 100
CN(C)c1nccc(-c2cnn3ncccc23)n1 | binding | 1 µM | 68
CCc1ccccc1C(=O)Nc1n[nH]c2c(C)c(F)c(C3C(C#N)=C(C)N(C)C(C)=C3C#N)cc12 | cell-free assay, competition with immobilised ligand | 1 µM | 98
Cc1cnn2ncc(-c3ccnc(N(C)C)n3)c2c1 | binding | 1 µM | 99
O=C(NCCCC1CCCCC1)c1ccc(CNC(=O)c2cnn(-c3ccccc3)c2C(F)(F)F)cc1 | cell-free assay, competition with immobilised ligand | 0.1 µM | 100
O=C(c1ccc(Nc2ncc(Cl)c(-c3ccc(Cl)s3)n2)cc1)N1CCC(N2CCCC2)CC1 | binding, competition with immobilised ligand | 1 µM | 75
C[C@@H]1CCN(c2nccc(-c3cnn4ncccc34)n2)C1 | binding | 1 µM | 89
COc1ccc2c(c1)O[C@@H](c1ccc(OC)c(OC)c1)C[C@H]2NC(=O)C1(c2ccc3c(c2)OC(F)(F)O3)CC1 | cell-free assay, competition with immobilised ligand | 1 µM | 87
